Paper PMC6039301 (Journal of medicinal chemistry, 2017)
“Also recorded” adds a separate entry of the source.

Legend:
ERα levels = assay: Western blot analysis of ERα; assay type: cell-based; settings: 3×10^−6 M, 24 h (Figure 6B)
Summary of the method: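 Cells treated 24 h with test compound at 3×10−10, 3×10−8 or 3×10−6 M; E2 (1×10−8 M) and tamoxifen (3×10−6 M) were reference treatments. Whole-cell extracts made with protease and phosphatase inhibitors, separated on 10% SDS-PAGE and transferred to nitrocellulose. Probed for ERα (F10 antibody) and β-actin. Band levels expressed as percent of vehicle.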

[1] = test system: ERα levels in MCF-7 breast cancer cells; assay: In-cell western assay for ERα level; assay type: cell-based; settings: MCF-7, 3 μM, 24 h
Summary of the method: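 MCF-7 cells seeded at 3000 cells/well, exposed to test compound at a single 3 μM concentration for 24 h. Cells fixed in 4% formaldehyde, permeabilized with 0.1% Triton X-100, blocked, then probed overnight at 4 °C with rabbit anti-ERα (HC-20). IRDye 800 secondary and Cell Tag 700 were used, with ERα signal normalized to Cell Tag. Reported as percent of vehicle; mean of ≥3 independent experiments.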

[2] = test system: ER-positive MCF-7 breast cancer cells; assay: Cell proliferation assay; assay type: cell-based; settings: for Cell proliferation (CP), percent of vehicle control (antiproliferative efficacy): MCF-7, 3 μM, 6 days, maximum suppression ca. 20%; for IC50: Homo sapiens, MCF7, read-out: IC50 antiproliferative activity
[3] = target: T1, full-length human estrogen receptor alpha (ERα) (Homo sapiens, UniProt P03372); settings: cited from earlier work
T1 sequence (P03372 1-595): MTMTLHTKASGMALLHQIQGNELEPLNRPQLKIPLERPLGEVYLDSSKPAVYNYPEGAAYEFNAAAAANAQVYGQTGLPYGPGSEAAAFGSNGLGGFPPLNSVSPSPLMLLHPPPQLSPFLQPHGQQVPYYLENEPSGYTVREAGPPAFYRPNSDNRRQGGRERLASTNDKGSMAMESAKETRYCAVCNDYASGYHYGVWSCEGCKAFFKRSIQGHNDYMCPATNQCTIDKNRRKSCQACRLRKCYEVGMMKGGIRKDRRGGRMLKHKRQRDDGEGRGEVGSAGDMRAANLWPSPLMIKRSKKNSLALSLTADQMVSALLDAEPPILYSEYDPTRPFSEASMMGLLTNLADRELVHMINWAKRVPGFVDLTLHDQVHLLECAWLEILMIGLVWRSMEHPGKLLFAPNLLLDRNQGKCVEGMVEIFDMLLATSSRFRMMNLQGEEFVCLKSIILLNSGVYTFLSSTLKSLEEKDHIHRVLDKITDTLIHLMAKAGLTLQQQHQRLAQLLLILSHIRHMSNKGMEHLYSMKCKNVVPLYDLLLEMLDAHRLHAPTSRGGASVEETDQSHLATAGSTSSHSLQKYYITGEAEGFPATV

Structure (SMILES) | ERα level, percent of vehicle control (ERα downregulating efficacy) [1] | Cell proliferation (CP), percent of vehicle control (antiproliferative efficacy) [2] | further results
CC/C(=C(\c1ccc(O)cc1)c1ccc(OCCN(C)C)cc1)c1ccccc1 [hydroxytamoxifen, 4-hydroxytamoxifen] |  |  | effect on cellular ERα level (Western blot) (ERα levels): upregulate ERα levels
CCCCNC(=O)/C=C/c1ccc(C(=C2C3CC4CC(C3)CC2C4)c2ccc(O)cc2)cc1 [Compound 18, (E)-3-(4-(((1r,3r,5R,7S)-Adamantan-2-ylidene)(4-hydroxyphenyl)methyl)phenyl)-N-butylacrylamide] | good efficacies | good efficacies | 
C[C@]12CC[C@@H]3c4ccc(O)cc4C[C@@H](CCCCCCCCC[S+]([O-])CCCC(F)(F)C(F)(F)F)[C@H]3[C@@H]1CC[C@@H]2O (some centres unmarked) [Fulvestrant, fulvestrant, reference compound] | 20% |  | 
NCCNC(=O)/C=C/c1ccc(C(=C2C3CC4CC(C3)CC2C4)c2ccc(O)cc2)cc1 [Compound 24, (E)-3-(4-(((1r,3r,5R,7S)-Adamantan-2-ylidene)(4-hydroxyphenyl)methyl)phenyl)-N-(2-aminoethyl)acrylamide] |  |  | IC50 [2]: 10 nM
O=C(O)/C=C/c1ccc(C(=C2C3CC4CC(C3)CC2C4)c2ccc(O)cc2)cc1 [Compound 5, (E)-3-(4-(((1r,3r,5R,7S)-Adamantan-2-ylidene)(4-hydroxyphenyl)methyl)phenyl)acrylic acid] |  |  | IC50 [2]: 31 nM
NCCCNC(=O)/C=C/c1ccc(C(=C2C3CC4CC(C3)CC2C4)c2ccc(O)cc2)cc1 [Compound 25, (E)-3-(4-(((1r,3r,5R,7S)-Adamantan-2-ylidene)(4-hydroxyphenyl)methyl)phenyl)-N-(3-aminopropyl)acrylamide] | good |  | 
CC(C)CCCCCOC(=O)/C=C/c1ccc(C(=C2C3CC4CC(C3)CC2C4)c2ccc(O)cc2)cc1 [Compound 10, 6-Methylheptyl (E)-3-(4-(((1r,3r,5R,7S)-Adamantan-2-ylidene)(4-hydroxyphenyl)methyl)phenyl)acrylate] | good to very good | no anti-proliferative activity | 
COC(=O)/C=C/c1ccc(C(=C2C3CC4CC(C3)CC2C4)c2ccc(O)cc2)cc1 [Compound 7, Methyl (E)-3-(4-(((1r,3r,5R,7S)-Adamantan-2-ylidene)(4-hydroxyphenyl)methyl)phenyl) acrylate] |  | no anti-proliferative activity | 
CCCCCC(=O)/C=C/c1ccc(C(=C2C3CC4CC(C3)CC2C4)c2ccc(O)cc2)cc1 [Compound 6, (E)-1-(4-(((1r,3r,5R,7S)-Adamantan-2-ylidene)(4-hydroxyphenyl)methyl)phenyl)oct-1-en-3-one] | some efficacy | some efficacy | 
O=C(/C=C/c1ccc(C(=C2C3CC4CC(C3)CC2C4)c2ccc(O)cc2)cc1)NCCCCCO [Compound 23, (E)-3-(4-(((1r,3r,5R,7S)-Adamantan-2-ylidene)(4-hydroxyphenyl)methyl)phenyl)-N-(5-hydroxypentyl)acrylamide] | good and similar to that of the parent 5 | equivalent to that of the parent acid 5 | IC50 [2]: 10 nM
NCCCCNC(=O)/C=C/c1ccc(C(=C2C3CC4CC(C3)CC2C4)c2ccc(O)cc2)cc1 [Compound 26, (E)-3-(4-(((1r,3r,5R,7S)-Adamantan-2-ylidene)(4-hydroxyphenyl)methyl)phenyl)-N-(4-aminobutyl)acrylamide] | good |  | 
O=C(/C=C/c1ccc(C(=C2C3CC4CC(C3)CC2C4)c2ccc(O)cc2)cc1)NCC(F)(F)F [Compound 28, (E)-3-(4-(((1r,3r,5R,7S)-Adamantan-2-ylidene)(4-hydroxyphenyl)methyl)phenyl)-N-(2,2,2-trifluoroethyl)acrylamide] | Least good | Least good | 
O=C(/C=C/c1ccc(C(=C2C3CC4CC(C3)CC2C4)c2ccc(O)cc2)cc1)NCCO [Compound 20, (E)-3-(4-(((1r,3r,5R,7S)-Adamantan-2-ylidene)(4-hydroxyphenyl)methyl)phenyl)-N-(2-hydroxyethyl)acrylamide] | impressive efficacies | impressive efficacies | IC50 [2]: 2.4 nM
N#C/C=C/c1ccc(C(=C2C3CC4CC(C3)CC2C4)c2ccc(O)cc2)cc1 [Compound 14, (E)-3-(4-(((1r,3r,5R,7S)-Adamantan-2-ylidene)(4-hydroxyphenyl)methyl)phenyl) acrylonitrile] | very effective | matching that of vehicle control; also recorded: no anti-proliferative activity | 
O=C(/C=C/c1ccc(C(=C2C3CC4CC(C3)CC2C4)c2ccc(O)cc2)cc1)OCCCCO [Compound 13, 4-Hydroxybutyl (E)-3-(4-(((1r,3r,5R,7S)-Adamantan-2-ylidene)(4-hydroxyphenyl)methyl)phenyl)acrylate] | good to very good |  | 
O=C(/C=C/c1ccc(C(=C2C3CC4CC(C3)CC2C4)c2ccc(O)cc2)cc1)NCCCO [Compound 21, (E)-3-(4-(((1r,3r,5R,7S)-Adamantan-2-ylidene)(4-hydroxyphenyl)methyl)phenyl)-N-(3-hydroxypropyl)acrylamide] | good and similar to that of the parent 5; also recorded: comparable to that of fulvestrant | equivalent to that of the parent acid 5; also recorded: comparable to that of fulvestrant | IC50 [2]: 1.9 nM
CCCCOC(=O)/C=C/c1ccc(C(=C2C3CC4CC(C3)CC2C4)c2ccc(O)cc2)cc1 [Compound 9, Butyl (E)-3-(4-(((1r,3r,5R,7S)-Adamantan-2-ylidene)(4-hydroxyphenyl)methyl)phenyl) acrylate] | good to very good |  | 
Oc1ccc(C(=C2C3CC4CC(C3)CC2C4)c2ccc(O)cc2)cc1 [parent bisphenolic adamantyl-core] |  |  | binding affinity for ERα, fold higher than that of estradiol (E2) [3]: ca. 3 fold; Ki ([3]; read-out: Ki for ERα, corresponds to the affinity relative to E2): 0.07 nM
NC(=O)/C=C/c1ccc(C(=C2C3CC4CC(C3)CC2C4)c2ccc(O)cc2)cc1 [Compound 16, (E)-3-(4-(((1r,3r,5R,7S)-Adamantan-2-ylidene)(4-hydroxyphenyl)methyl)phenyl)acrylamide] | Least good | Least good | 
O=C(/C=C/c1ccc(C(=C2C3CC4CC(C3)CC2C4)c2ccc(O)cc2)cc1)N(CCO)CCO [Compound 31, (E)-3-(4-(((1r,3r,5R,7S)-Adamantan-2-ylidene)(4-hydroxyphenyl)methyl)phenyl)-N,N-bis(2-hydroxyethyl)acrylamide] | relatively unimpressive | relatively unimpressive | 
CCCCN(C)C(=O)/C=C/c1ccc(C(=C2C3CC4CC(C3)CC2C4)c2ccc(O)cc2)cc1 [Compound 29, (E)-3-(4-(((1r,3r,5R,7S)-Adamantan-2-ylidene)(4-hydroxyphenyl)methyl)phenyl)-N-butyl-N-methylacrylamide] | very poor efficacies | very poor efficacies | 
CCCNS(=O)(=O)/C=C/c1ccc(C(=C2C3CC4CC(C3)CC2C4)c2ccc(O)cc2)cc1 [Compound 15, (E)-2-(4-(((1r,3r,5R,7S)-Adamantan-2-ylidene)(4-hydroxyphenyl)methyl)phenyl)-N-propylethene-1-sulfonamide] | only modest | only modest | 
